Laboratory results from ChEMBL document CHEMBL3244336, “Antitumor agents. 1. 1,4-Bis[(aminoalkyl)amino]-9,10-anthracenediones” (J Med Chem, 1979).
The source made the active and inactive calls.

Experiments:
P388 [1] = experiment: Antitumor activity against mouse P388 cells allografted in mouse assessed as increase of median life span at 50 mg/kg, ip on day 1, 5 and 9 measured up to 60 days relative to control; assay type: functional; conditions: route intraperitoneal
How it was run: (§1)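 BDF1 or CDF1 mice inoculated ip with ascitic P388 leukemia cells. Dosing ip on days 1, 5 and 9. Deaths recorded for 60 days; % increase in median life span over controls. "Cures" are survivors/total at 60 days.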

P388 [2] = experiment: Antitumor activity against mouse P388 cells allografted in mouse assessed as disease cure at 50 mg/kg, ip on day 1, 5 and 9 measured up to 60 days; assay type: functional, organism-based; design: dose 50 mg/kg
How it was run: (§2)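 BDF1 or CDF1 mice inoculated ip with ascitic P388 leukemia cells, dosed ip on days 1, 5 and 9. Deaths recorded for 60 days; "cures" taken as number of survivors/total at 60 days.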

B16 [3] = experiment: Antitumor activity against mouse B16 cells allografted in BDF1 mouse assessed as increase of median life span at 25 mg/kg, ip on day 1 to 9 measured up to 80 days relative to control; assay type: functional; conditions: route intraperitoneal
How it was run: (§3)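 BDF1 mice implanted ip with a homogenate from 0.05 g of B16 tumor. Test agent given ip on days 1-9. Deaths recorded for 80 days. Result is % increase in median life span over untreated controls. "Cures" are survivors/total at 80 days.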

P388 [4] = experiment: Antitumor activity against mouse P388 cells allografted in mouse assessed as increase of median life span at 25 mg/kg, ip on day 1, 5 and 9 measured up to 60 days relative to control; assay type: functional; conditions: route intraperitoneal; how it was run: as §1
P388 [5] = experiment: Antitumor activity against mouse P388 cells allografted in mouse assessed as disease cure at 25 mg/kg, ip on day 1, 5 and 9 measured up to 60 days; assay type: functional, organism-based; design: dose 25 mg/kg; how it was run: as §2
B16 [6] = experiment: Antitumor activity against mouse B16 cells allografted in BDF1 mouse assessed as increase of median life span at 6.2 mg/kg, ip on day 1 to 9 measured up to 80 days relative to control; assay type: functional; conditions: route intraperitoneal; how it was run: as §3
B16 [7] = experiment: Antitumor activity against mouse B16 cells allografted in BDF1 mouse assessed as disease cure at 6.2 mg/kg, ip on day 1 to 9 measured up to 80 days; assay type: functional, organism-based; design: dose 6.2 mg/kg
How it was run: (§4)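 BDF1 mice implanted ip with homogenate from 0.05 g of B16 tumor, then dosed ip on days 1-9. Deaths recorded for 80 days; "cures" scored as survivors/total at 80 days.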

P388 [8] = experiment: Antitumor activity against mouse P388 cells allografted in mouse assessed as increase of median life span at 300 mg/kg, ip on day 1, 5 and 9 measured up to 60 days relative to control; assay type: functional; conditions: route intraperitoneal; how it was run: as §1
P388 [9] = experiment: Antitumor activity against mouse P388 cells allografted in mouse assessed as disease cure at 300 mg/kg, ip on day 1, 5 and 9 measured up to 60 days; assay type: functional, organism-based; design: dose 300 mg/kg; how it was run: as §2
B16 [10] = experiment: Antitumor activity against mouse B16 cells allografted in BDF1 mouse assessed as increase of median life span at 50 mg/kg, ip on day 1 to 9 measured up to 80 days relative to control; assay type: functional; conditions: route intraperitoneal; how it was run: as §3
B16 [11] = experiment: Antitumor activity against mouse B16 cells allografted in BDF1 mouse assessed as disease cure at 50 mg/kg, ip on day 1 to 9 measured up to 80 days; assay type: functional, organism-based; design: dose 50 mg/kg; how it was run: as §4
[12] = tested on: Lewis lung carcinoma cell line; experiment: Antitumor activity against mouse LLC cells subcutaneously implanted in mouse; assay type: functional, cell-based
[13] = tested on: Lewis lung carcinoma cell line; experiment: Antitumor activity against mouse LLC cells intravenously implanted in mouse; assay type: functional, cell-based
P388 [14] = experiment: Antitumor activity against mouse P388 cells allografted in mouse assessed as increase of median life span at 3.1 mg/kg, ip on day 1, 5 and 9 measured up to 60 days relative to control; assay type: functional; conditions: route intraperitoneal
How it was run: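 BDF or CDF1 mice injected ip with ascitic leukemia cells, then dosed ip on days 1, 5 and 9. Deaths recorded for 60 days. Read-outs: percent increase in median life span over controls, and "cures" as survivors/total at 60 days.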

P388 [15] = experiment: Antitumor activity against mouse P388 cells allografted in mouse assessed as increase of median life span at 6.2 mg/kg, ip on day 1, 5 and 9 measured up to 60 days relative to control; assay type: functional; conditions: route intraperitoneal; how it was run: as §1
P388 [16] = experiment: Antitumor activity against mouse P388 cells allografted in mouse assessed as disease cure at 6.2 mg/kg, ip on day 1, 5 and 9 measured up to 60 days; assay type: functional, organism-based; design: dose 6.2 mg/kg; how it was run: as §2
B16 [17] = experiment: Antitumor activity against mouse B16 cells allografted in BDF1 mouse assessed as disease cure at 3.1 mg/kg, ip on day 1 to 9 measured up to 80 days; assay type: functional, organism-based; design: dose 3.1 mg/kg; how it was run: as §4
B16 [18] = experiment: Antitumor activity against mouse B16 cells allografted in BDF1 mouse assessed as increase of median life span at 3.1 mg/kg, ip on day 1 to 9 measured up to 80 days relative to control; assay type: functional; conditions: route intraperitoneal; how it was run: as §3
P388 [19] = experiment: Antitumor activity against mouse P388 cells allografted in mouse assessed as increase of median life span at 200 mg/kg, ip on day 1, 5 and 9 measured up to 60 days relative to control; assay type: functional; conditions: route intraperitoneal; how it was run: as §1
B16 [20] = experiment: Antitumor activity against mouse B16 cells allografted in BDF1 mouse assessed as increase of median life span at 200 mg/kg, ip on day […] measured up to 80 days relative to control; assay type: functional; conditions: route intraperitoneal
P388 [21] = experiment: Antitumor activity against mouse P388 cells allografted in mouse assessed as increase of median life span at 12.5 mg/kg, ip on day 1, 5 and 9 measured up to 60 days relative to control; assay type: functional; conditions: route intraperitoneal; how it was run: as §1
P388 [22] = experiment: Antitumor activity against mouse P388 cells allografted in ip dosed mouse assessed as minimum effective dose administered as single dose; assay type: functional; conditions: read-out: MED
How it was run: (§5)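 Drug given ip to P388 tumor-bearing mice, either once as a single dose or once each 4 days for three injections. Minimum effective dose defined as the dose giving 40% increase in life span over control, read from regression lines of log dose-response data.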

B16 [23] = experiment: Antitumor activity against mouse B16 cells allografted in BDF1 mouse assessed as increase of median life span at 0.8 mg/kg, ip on day 1 to 9 measured up to 80 days relative to control; assay type: functional; conditions: route intraperitoneal; how it was run: as §3
P388 [24] = experiment: Antitumor activity against mouse P388 cells allografted in mouse assessed as increase of median life span at 1.6 mg/kg, ip on day 1, 5 and 9 measured up to 60 days relative to control; assay type: functional; conditions: route intraperitoneal; how it was run: as §1
P388 [25] = experiment: Antitumor activity against mouse P388 cells allografted in ip dosed mouse assessed as minimum effective dose administered as once each 4 days for 3 total injection; assay type: functional; conditions: 96 h, read-out: MED; how it was run: as §5
[26] = Toxicity in […] assessed as maximum tolerated dose administered as single dose; assay type: organism-based, P388; conditions: mouse, in vivo, ip
[27] = Toxicity in […] assessed as maximum tolerated dose administered as once each 4 days for 3 total injection; assay type: organism-based, P388; conditions: mouse, in vivo, ip
P388 [28] = experiment: Antitumor activity against mouse P388 cells allografted in ip dosed mouse assessed as dose providing 40% increase in life span administered as once each 4 days for 3 total injection; assay type: functional
How it was run: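 P388 tumor-bearing mice dosed ip, either once as a single dose or once every 4 days for three injections. It was read from regression lines of log dose-response data.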

[29] = Therapeutic index, ratio of MTD for mouse P388 cells allografted ip dosed mouse to MED for mouse P388 cells allografted in ip dosed mouse administered as single dose; assay type: organism-based; conditions: in vivo, read-out: TI
How it was run: (§6)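 Therapeutic index is MTD/MED for ip dosing, either single or once every 4 days ×3. MTD is the 10% lethal dose in normal mice over 21 days. MED is the dose giving a 40% life-span increase in P388-bearing mice. Both come from log dose-response regression lines.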

[30] = Therapeutic index, ratio of MTD for mouse P388 cells allografted ip dosed mouse to MED for mouse P388 cells allografted in ip dosed mouse administered as once each 4 days for 3 total injection; assay type: organism-based; conditions: in vivo, read-out: TI; how it was run: as §6
L5178Y [31] = experiment: Ratio of adriamycin to compound for inhibition of RNA synthesis in mouse L5178Y cells; assay type: functional
L5178Y [32] = experiment: Ratio of adriamycin to compound for inhibition of DNA synthesis in mouse L5178Y cells; assay type: functional

Compound: CN(C)CCNc1ccc(NCCN(C)C)c2c1C(=O)c1ccc(O)c(O)c1C2=O
- ILS at 50 mg/kg (P388 [1]): 57%
- Activity (P388 [2]): inactive
- ILS at 25 mg/kg (B16 [3]): 60%

Compound: NCCCNc1ccc(NCCCN)c2c1C(=O)c1c(O)ccc(O)c1C2=O
- ILS at 25 mg/kg (P388 [4]): 83%
- Activity (P388 [5]): inactive
- ILS at 6.2 mg/kg (B16 [6]): 87%
- Activity (B16 [7]): inactive

Compound: O=C1c2c(O)ccc(O)c2C(=O)c2c(NCCN3CCCCC3)ccc(NCCN3CCCCC3)c21
- ILS at 300 mg/kg (P388 [8]): 40%
- Activity (P388 [9]): inactive
- ILS at 50 mg/kg (B16 [10]): 0%
- Activity (B16 [11]): inactive

Compound: O=C1c2c(O)ccc(O)c2C(=O)c2c(NCCNCCO)ccc(NCCNCCO)c21
- Activity [12]: inactive
- Activity [13]: inactive

Compound: NCCNc1ccc(NCCN)c2c1C(=O)c1c(O)ccc(O)c1C2=O
- ILS at 3.1 mg/kg (P388 [14]): 173%

Compound: CNCCNc1ccc(NCCNC)c2c1C(=O)c1c(O)ccc(O)c1C2=O
- ILS at 6.2 mg/kg (P388 [15]): 118%
- Activity (P388 [16]): inactive
- Activity (B16 [17]): inactive
- ILS at 3.1 mg/kg (B16 [18]): 210%

Compound: O=C1c2c(O)ccc(O)c2C(=O)c2c(NCCN(CCO)CCO)ccc(NCCN(CCO)CCO)c21
- ILS at 200 mg/kg (P388 [19]): 306%
- ILS at 200 mg/kg (B16 [20]): 212%

Compound: O=C1c2c(O)ccc(O)c2C(=O)c2c(NCCNCCCO)ccc(NCCNCCCO)c21
- ILS at 6.2 mg/kg (B16 [6]): 357%
- ILS at 12.5 mg/kg (P388 [21]): 191%

Compound: O=C1c2ccccc2C(=O)c2c(NCCN(CCO)CCO)ccc(NCCN(CCO)CCO)c21
- ILS at 300 mg/kg (P388 [8]): 73%
- Activity (P388 [9]): inactive
- ILS at 50 mg/kg (B16 [10]): 88%

Compound: Cl.Cl.O=C1c2c(O)ccc(O)c2C(=O)c2c(NCCNCCO)ccc(NCCNCCO)c21 [MITOXANTRONE HYDROCHLORIDE]
- minimal effective dose (P388 [22]): 0.15 mg/kg
- ILS at 0.8 mg/kg (B16 [23]): > 272%
- ILS at 1.6 mg/kg (P388 [24]): > 500%
- minimal effective dose (P388 [25]): 0.023 mg/kg
- MTD [26]: 4.2 mg/kg
- MTD at 96 h [27]: 3.4 mg/kg
- Activity (P388 [28]): 300 mg/kg
- selectivity ratio [29]: 28
- selectivity ratio at 96 h [30]: 148
- Ratio (L5178Y [31]): 7
- Ratio (L5178Y [32]): 4
